Measured values pooled from the literature.
Compare with care: the assays were run in different laboratories.
Target: Serine/threonine-protein kinase Sgk3 (SGK3, Homo sapiens, UniProt Q96BR1)
One construct used (Q96BR1 1-496): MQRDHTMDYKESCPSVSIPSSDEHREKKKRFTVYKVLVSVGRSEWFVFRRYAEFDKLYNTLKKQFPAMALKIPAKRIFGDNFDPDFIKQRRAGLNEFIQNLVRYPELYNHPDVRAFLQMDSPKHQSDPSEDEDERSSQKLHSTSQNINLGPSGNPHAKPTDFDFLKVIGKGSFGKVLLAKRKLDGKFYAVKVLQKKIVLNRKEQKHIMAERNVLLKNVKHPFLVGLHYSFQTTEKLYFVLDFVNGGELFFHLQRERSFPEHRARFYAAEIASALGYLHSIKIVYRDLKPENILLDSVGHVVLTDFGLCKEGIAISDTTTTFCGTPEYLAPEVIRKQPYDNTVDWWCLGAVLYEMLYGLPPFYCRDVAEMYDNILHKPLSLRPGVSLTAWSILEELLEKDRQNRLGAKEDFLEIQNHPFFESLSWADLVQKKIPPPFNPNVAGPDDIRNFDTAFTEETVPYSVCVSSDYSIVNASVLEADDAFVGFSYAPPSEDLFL

| SMILES | observed | action | method | concentration | endpoint | value |
| --- | --- | --- | --- | --- | --- | --- |
| CC(C)(C)c1cc(C=C(C#N)C#N)cc(Br)c1O | enzyme activity | inhibitor | – | 0.5 µM | remaining activity | 97.7% |
| COc1ncccc1-c1cnn2ccc(N3CCN(C(=O)OC(C)C)CC3)nc12 | binding | – | competition with immobilised ligand | 1 µM | remaining binding | 100% |
| O=c1[nH]c2ccccc2n1C1CCN(Cc2ccc(-c3[nH]c4cc5ncnc5cc4nc3-c3ccccc3)cc2)CC1 | cell-free assay | – | – | 0.5 µM | remaining signal | 108% |
| Cn1cncc1[C@](O)(COc1ccc(C#N)cc1-c1ccc(OC(F)(F)F)cc1)c1ccc(C#N)cc1 | cell-free assay | – | competition with immobilised ligand | 1 µM | remaining binding | 100% |
| Nc1ncc(-c2nc(N3CCOCC3)nc(N3CCOCC3)n2)c(C(F)F)n1 | binding | – | competition with immobilised ligand | 10 µM | remaining binding | 44% |
| Cn1cc(-c2cccc(N3CCc4c(sc5c4CC(C)(C)C5)C3=O)c2CO)cc(Nc2ccncn2)c1=O | enzyme activity | inhibitor | – | 1 µM | inhibition | 5% |
| COc1cc(Nc2ncc(F)c(Nc3ccc4c(n3)NC(=O)C(C)(C)O4)n2)cc(OC)c1OC | binding | – | – | 10 µM | inhibition | 52% |
| Cn1cc(-c2cc(F)cc(N3CCn4c(cc5c4CCCC5)C3=O)c2CO)cc(Nc2ccc(N3CCN(C4COC4)CC3)cn2)c1=O | enzyme activity | inhibitor | – | 0.1 µM | inhibition | 14% |
| Cc1nn(C)cc1-c1nc2c(N3CCN(Cc4ccc(Cl)cc4)CC3)c(Cl)cnc2[nH]1 | binding | – | competition with immobilised ligand | 1 µM | remaining binding | 100% |
